Data set [1] in a line: folding enthalpy; higher = less favourable; fluorescence melt of hairpins on a sequencing array, two-state fit. The following applies: sodium 0.088 M. In outline:
(§1)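 Cy3 fluorescence of library hairpins on a sequenced MiSeq flow cell, with annealed Cy3 and quencher oligos, was imaged in 50 mM Na-HEPES pH 8.0, 25 mM NaCl in 2.5 °C steps up to 60 °C. Signals were normalised to pre-quench Cy3 and to control variants. Melting temperature and folding enthalpy came from bootstrapped two-state fits, inverse-variance combined over four replicates. Fitted temperatures were raised by 9.35 °C to match UV melts.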

A short description of data set [2]: melting temperature; fluorescence melt of hairpins on a sequencing array, two-state fit, raised by 9.35 °C to match UV melts. Conditions: sodium 0.088 M. The essentials:
as §1

This passage reports folding enthalpy and Tm results from the array DNA melting data of Ke et al. (doi:10.1101/2024.01.08.574731).

Consider GATGGCGAAAGCCGGATC ((((((....)))..))), for which, in data set [1], the folding enthalpy is -10.2 kcal/mol. Also, the Tm in data set [2] was 37 °C.
The matching figures for GATGGCGGAAACACCATC (((((.(....).))))): -34.3 kcal/mol and 47.2 °C.
Turning to GATGGGCGAAAGCCGATC (((.(((....))).))), in data set [1], the folding enthalpy is -18.8 kcal/mol. For the same sequence, in data set [2], the Tm was determined as 52.7 °C.
The matching figures for GATGGTGGAAACACTGTC ((..(((....)))..)): -15.5 kcal/mol and 35.8 °C.
Consider GATGTAGAAATACATC ((((((....)))))), for which the folding enthalpy in data set [1] was -30.3 kcal/mol. Also, in data set [2], the Tm was found to be 45.7 °C.
Take GATGTAGGAAACCACATC (((((.(....).))))): the folding enthalpy in data set [1] is -34.1 kcal/mol. The Tm in data set [2] turned out to be 37.6 °C.
The matching figures for GATGTCGGAAACGACATC (((((((....))))))): -36.4 kcal/mol and 68.4 °C.
In the same order, the values of GATGTCGGAAACGGCATC ((((.((....)).)))) are -46.5 kcal/mol and 54.4 °C.
As for GATGTGAAAACATC (((((....))))), the folding enthalpy in data set [1] was -28.4 kcal/mol. In addition, in data set [2], the Tm worked out at 49 °C.
In the case of GATGTGGAAACACATC ((((((....)))))), in data set [1], the folding enthalpy is -35.5 kcal/mol. The Tm in data set [2] amounted to 57.1 °C.
The matching figures for GATGTTACGAAAGTAATC (((..(((....)))))): -13.5 kcal/mol and 26.9 °C.
For the sequence GATGTTGGAAACAACACC (.(((((....))))).), the folding enthalpy in data set [1] is -15.6 kcal/mol. In addition, the Tm in data set [2] amounted to 34.8 °C.
The matching figures for GATTAACCGAAAGGTATC (((..(((....)))))): -12.7 kcal/mol and 27.6 °C.
In the case of GATTAACGAAAGTTCATC (((.(((....))).))), the folding enthalpy in data set [1] is -24.6 kcal/mol. Also, the Tm in data set [2] is 33.9 °C.
In the same order, the values of GATTAACGAAAGTTTATC (((.(((....))).))) are -22.8 kcal/mol and 34.9 °C.
On to GATTAAGGAAACTTAGTC ((.((((....)))).)), for which the folding enthalpy in data set [1] was -12.6 kcal/mol. For the same sequence, the Tm in data set [2] is 28 °C.
Regarding GATTACACGAAAGTGATC (((..(((....)))))), in data set [1], the folding enthalpy is -9.64 kcal/mol. Further, the Tm in data set [2] was 26.4 °C.
The matching figures for GATTACGAAAGTAAATC ((((((....))).))): -19.9 kcal/mol and 36 °C.
In the same order, the values of GATTACGAAAGTAAGATC ((((((....)))..))) are -16.2 kcal/mol and 39 °C.
In the same order, the values of GATTACGAAAGTATAATC ((((((....)))..))) are -7.84 kcal/mol and 27.1 °C.
With GATTACGAAAGTATATC ((((((....))).))), the folding enthalpy in data set [1] is -17.1 kcal/mol. Besides, the Tm in data set [2] amounted to 32.9 °C.
The matching figures for GATTACGCGAAAGCGATC (((..(((....)))))): -6.5 kcal/mol and 21.4 °C.
On to GATTAGCGAAAGCTGATC (((.(((....))).))), for which, in data set [1], the folding enthalpy was -31 kcal/mol. The Tm in data set [2] stood at 51.1 °C.
The matching figures for GATTAGGAAACTAATC ((((((....)))))): -30.5 kcal/mol and 43.9 °C.
Turning to GATTAGGCGAAAGCCATC (((..(((....)))))), the folding enthalpy in data set [1] is -8.82 kcal/mol. Besides, in data set [2], the Tm was 23.4 °C.
The matching figures for GATTAGGGAAACCTAGTC ((.((((....)))).)): -25.4 kcal/mol and 33.7 °C.
In the same order, the values of GATTCCCGAAAGGGGATC (((.(((....))).))) are -36.3 kcal/mol and 57.3 °C.
As for GATTCCGAAAGGACATC ((((((....))).))), the folding enthalpy in data set [1] was -21.4 kcal/mol. Moreover, in data set [2], the Tm worked out at 39.2 °C.
The matching figures for GATTCCGAAAGGAGATC ((((((....))).))): -21.3 kcal/mol and 33.7 °C.
In the same order, the values of GATTCCGAAAGGAGTATC ((((((....)))..))) are -15.7 kcal/mol and 27.1 °C.
In the same order, the values of GATTCCGAAAGGATCATC ((((((....)))..))) are -17 kcal/mol and 29.6 °C.
Regarding GATTCGGGAAACCGAACC (.(((((....))))).), in data set [1], the folding enthalpy is -13.7 kcal/mol. For the same sequence, the Tm in data set [2] was determined as 40.2 °C.
GATTCTCCGAAAGGAATC (((..(((....)))))): in data set [1], the folding enthalpy is -14.2 kcal/mol. In addition, the Tm in data set [2] is 28.2 °C.
Consider GATTCTGAAAAGAATC ((((((....)))))), for which the folding enthalpy in data set [1] is -33.1 kcal/mol. Further, in data set [2], the Tm worked out at 50 °C.
On to GATTCTGGAAACAGAGTC ((.((((....)))).)), for which the folding enthalpy in data set [1] is -30.2 kcal/mol. Further, in data set [2], the Tm came to 38.3 °C.
Regarding GATTGACGAAAGTCCATC (((.(((....))).))), the folding enthalpy in data set [1] was -23 kcal/mol. Further, the Tm in data set [2] is 39.3 °C.
